ChEMBL document CHEMBL1134464, “Synthesis, antimalarial activity, biomimetic iron(II) chemistry, and in vivo metabolism of novel, potent C-10-phenoxy derivatives of dihydroartemisinin” (J Med Chem, 2001)

Legend:
[1] = system: Plasmodium falciparum; assay: In vitro antimalarial activity against chloroquine-resistant Plasmodium falciparum K1; type: functional, organism-based
Summary of the method: (§1)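 48-h [3H]hypoxanthine incorporation assay on P. falciparum cultured in human erythrocytes in RPMI 1640 with 25 mM HEPES, 32 mM NaHCO3 and 10% human serum, gassed 3% O2/4% CO2/93% N2. Assay at 2% parasitemia and 0.5% hematocrit, with DMSO stocks diluted in medium, run in triplicate. 0.5 μCi hypoxanthine added after 24 h at 37 °C, then 24 h more. IC50 interpolated from probit of log dose–response.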

[2] = system: Plasmodium falciparum; assay: In vitro antimalarial activity against chloroquine-sensitive Plasmodium falciparum HB3; type: functional, organism-based; summary of the method: as §1
[3] = system: Plasmodium berghei; assay: In vivo antimalarial activity against Plasmodium berghei
[4] = system: Plasmodium yoelii; assay: In vivo antimalarial activity against Plasmodium yoelii when administered subcutaneously; details: Mus musculus, sc
[5] = system: Mus musculus; assay: In vivo antimalarial activity against Plasmodium berghei when administered perorally; type: functional; details: po
[6] = system: Mus musculus; assay: In vivo antimalarial activity against Plasmodium yoelii when administered subcutaneously; type: functional; details: sc
[7] = system: Mus musculus; assay: In vivo antimalarial activity against Plasmodium berghei; type: functional

SMILES | IC50 [1] [nM] | IC50 [2] [nM] | also measured
C[C@H]1[C@@H](Oc2ccc(F)cc2)O[C@@H]2OC3(C)CC[C@H]4[C@H](C)CC[C@@H]1[C@@]24OO3 (single isomer, unassigned) | 4.58 | 2.88 | –
C[C@@H]1CC[C@H]2[C@@H](C)C(=O)O[C@@H]3O[C@@]4(C)CC[C@@H]1[C@]32OO4 [ARTEMISININ] | 11.2 | 9.67 | –
Cc1ccc(O[C@H]2O[C@@H]3OC4(C)CC[C@H]5[C@H](C)CC[C@@H]([C@H]2C)[C@@]35OO4)cc1 (single isomer, unassigned) | 3.92 | 3.24 | –
C[C@H]1[C@H](Oc2ccccc2)O[C@@H]2OC3(C)CC[C@H]4[C@H](C)CC[C@@H]1[C@@]24OO3 (single isomer, unassigned) | 2.97 | 2.61 | –
C[C@H]1[C@H](Oc2ccc(F)cc2)O[C@@H]2OC3(C)CC[C@H]4[C@H](C)CC[C@@H]1[C@@]24OO3 (single isomer, unassigned) | 5.7 | 4.04 | –
Cc1ccc(O[C@@H]2O[C@@H]3OC4(C)CC[C@H]5[C@H](C)CC[C@@H]([C@H]2C)[C@@]35OO4)cc1 (single isomer, unassigned) | 3.18 | 2.87 | –
C[C@H]1[C@@H](O)O[C@@H]2O[C@@]3(C)CC[C@H]4[C@H](C)CC[C@@H]1[C@@]24OO3 [ARTENIMOL] | – | – | ED50 [3]: 1.95 mg/kg
COc1ccc(O[C@H]2O[C@@H]3OC4(C)CC[C@H]5[C@H](C)CC[C@@H]([C@H]2C)[C@@]35OO4)cc1 (single isomer, unassigned) | 4.58 | – | –
C[C@H]1[C@H](OC(=O)CCC(=O)[O-])O[C@@H]2O[C@@]3(C)CC[C@H]4[C@H](C)CC[C@@H]1[C@@]24OO3.[Na+] [SODIUM ARESUNATE] | – | – | ED50 [4]: 3.6 mg/kg; ED50 [5]: 4 mg/kg; ED90 [5]: 13 mg/kg; ED90 [6]: 13.5 mg/kg
C[C@H]1[C@H](Oc2ccc(C(F)(F)F)cc2)O[C@@H]2OC3(C)CC[C@H]4[C@H](C)CC[C@@H]1[C@@]24OO3 (single isomer, unassigned) | 4.62 | 3.42 | –
C[C@H]1[C@@H](Oc2ccc(C(F)(F)F)cc2)O[C@@H]2OC3(C)CC[C@H]4[C@H](C)CC[C@@H]1[C@@]24OO3 (single isomer, unassigned) | 5.29 | 3.9 | ED50 [4]: 2.2 mg/kg; ED50 [5]: 2.7 mg/kg; ED90 [5]: 5.4 mg/kg; ED90 [6]: 3.1 mg/kg; ED50 [7]: 2.12 mg/kg
CO[C@H]1O[C@@H]2O[C@@]3(C)CC[C@H]4[C@H](C)CC[C@@H]([C@H]1C)[C@@]24OO3 [ARTEMETHER] | 4.55 | 3.42 | ED50 [7]: 6.02 mg/kg
COc1ccc(O[C@@H]2O[C@@H]3OC4(C)CC[C@H]5[C@H](C)CC[C@@H]([C@H]2C)[C@@]35OO4)cc1 (single isomer, unassigned) | 3.86 | 3.32 | –
C[C@H]1[C@@H](Oc2ccccc2)O[C@@H]2OC3(C)CC[C@H]4[C@H](C)CC[C@@H]1[C@@]24OO3 (single isomer, unassigned) | 3.66 | 3.24 | ED50 [7]: 3.09 mg/kg
